According to ChEMBL document CHEMBL4038277, “Design, synthesis and biological evaluation of 7-methylimidazo[1,5-a]pyrazin-8(7H)-one derivatives as BRD4 inhibitors” (Bioorg Med Chem, 2017):

Tests used:
HL-60 = assay: Antiproliferative activity against BRD4-sensitive human HL60 cells after 72 hrs by CCK8 assay; format: functional, cell-based; conditions: HL-60, 72 h
Method in brief: (§1)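 Cells seeded at 1 × 10^4 per well in 100 µL IMDM with 20% FBS. After 12 h, triple-diluted compound series added in 50 µL. Read 72 h after seeding: CCK-8 reagent added, 4 h at 37 °C, absorbance at 450 nm, blank-corrected relative to untreated control. IC50 fitted from the curve. Means ± SD from three independent experiments.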

K562 = assay: Antiproliferative activity against BRD4-independent human K562 cells after 72 hrs by CCK8 assay; format: functional, cell-based; conditions: K562, 72 h; method in brief: as §1
MV4-11 = assay: Antiproliferative activity against BRD4-sensitive human MV411 cells after 72 hrs by CCK8 assay; format: functional, cell-based; conditions: MV4-11, 72 h; method in brief: as §1
[1] = target: T1, Bromodomain-containing protein 4 (Homo sapiens, UniProt O60885); assay: Inhibition of BRD4-BD1 (44 to 168 residues) (unknown origin) using histone H4 peptide as substrate preincubated for 15 mins followed by addition of substrate measured after 60 mins by AlphaScreen assay
[2] = target: T1, Bromodomain-containing protein 4; assay: Inhibition of BRD4-BD2 (333 to 460 residues) (unknown origin) using histone H4 peptide as substrate preincubated for 15 mins followed by addition of substrate measured after 60 mins by AlphaScreen assay
[3] = target: T1, Bromodomain-containing protein 4; assay: Inhibition of recombinant human His-tagged BRD4-BD1 expressed in bacteria using biotinylated H4-tetraacetyl peptide as substrate after 20 mins by AlphaScreen assay

Compound | IC50 (HL-60) [nM] | IC50 (K562) [nM] | IC50 (MV4-11) [nM] | IC50 [1] [nM] | IC50 [2] [nM] | Ki [3] [nM]
Cc1sc2c(c1C)C(c1ccc(Cl)cc1)=N[C@@H](CC(=O)OC(C)(C)C)c1nnc(C)n1-2 | 110 | 9120 | 80 |  |  | 
CC(=O)Nc1ccc(CNc2cccc(Oc3ccc(S(C)(=O)=O)cc3-c3cn(C)c(=O)c4cncn34)c2)cc1 |  |  |  | 380 | 180 | 
Cn1cc(-c2cc(S(C)(=O)=O)ccc2Oc2ccc(F)cc2F)n2cncc2c1=O | 2860 | > 10000 | 1850 | 520 | 580 | 
CCS(=O)(=O)c1ccc(Oc2cccc(NS(=O)(=O)c3ccccc3F)c2)c(-c2cn(C)c(=O)c3cncn23)c1 |  |  |  | 240 | 170 | 
CCS(=O)(=O)c1ccc(Oc2cccc(NCc3ccc(NC(C)=O)cc3)c2)c(-c2cn(C)c(=O)c3cncn23)c1 | 2860 | > 10000 | 170 | 130 | 40 | 
Cn1cc(-c2cc(S(C)(=O)=O)ccc2Oc2cccc(NCc3ccc(C#N)cc3)c2)n2cncc2c1=O | 6100 | > 10000 | 4200 | 350 | 180 | 
CCS(=O)(=O)c1ccc(Oc2ccc(F)cc2F)c(-c2cn(C)c(=O)c3cncn23)c1 | 620 | > 10000 | 410 | 240 | 260 | 
Cn1cc(-c2cc(S(C)(=O)=O)ccc2Oc2cccc(NCc3ccc(F)cc3)c2)n2cncc2c1=O | 1400 | > 10000 | 950 | 680 | 320 | 
COc1cccc(CNc2cccc(Oc3ccc(S(C)(=O)=O)cc3-c3cn(C)c(=O)c4cncn34)c2)c1 | 1530 | > 10000 | 1160 | 430 | 190 | 
CCS(=O)(=O)c1ccc(Oc2cccc(NS(=O)(=O)c3ccc(OC)cc3)c2)c(-c2cn(C)c(=O)c3cncn23)c1 |  |  |  | 200 | 140 | 
CCS(=O)(=O)c1ccc(Oc2cccc(NS(=O)(=O)c3cccs3)c2)c(-c2cn(C)c(=O)c3cncn23)c1 |  |  |  | 390 | 280 | 
CCS(=O)(=O)c1ccc(Oc2cccc(NCc3ccc(C#N)cc3)c2)c(-c2cn(C)c(=O)c3cncn23)c1 | 570 | > 10000 | 180 | 130 | 76 | 
CCS(=O)(=O)c1ccc(Oc2ccc(F)cc2)c(-c2cn(C)c(=O)c3cncn23)c1 | 940 | > 10000 | 780 | 200 | 220 | 
CCS(=O)(=O)Nc1ccc(Oc2ccc(F)cc2F)c(-c2cn(C)c(=O)c3[nH]ccc23)c1 [MIVEBRESIB] | 90 | > 10000 | 70 | 74 | 69 | 15
